# IEC-6 cytotox: IEC-6 cytotoxicity, counter-screen for KLF5 inhibitors | inhibition, % at 5 µM | AID 1825 | hit rate 0.78% among 290,000 | luminescence viability;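 further: 0% = plate median of test compound wells and 100% = cytotoxic reference compound wells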
# Ba/F3 V617F tox: reduce viability of Ba/F3 cells dependent on JAK2V617F. hit rate 1.1% among 220,000. inhibition, % at 5.6 µM. Ba/F3 EpoR-JAK2V617F viability, ATP luminescence;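 active means inhibition above the campaign mean plus 3 SD over all tested compounds, cut at about 24% in these data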;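 further: cytokine-independent growth of Ba/F3 cells driven by EpoR plus mutant JAK2; 0% = DMSO-treated cells and 100% = JAK inhibitor I control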
# b-catenin transl: alters nuclear translocation of beta-catenin in HeLa cells; hit rate 0.3% among 190,000; immunofluorescence imaging; nuclear translocation activity, % at 5 µM;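 active means nuclear translocation activity above 50% at 5 µM, with a well cell count of 50 or more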;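 further: per-cell ratio of nuclear to cytoplasmic median beta-catenin stain intensity; plate controls were DMSO negative control for no effect and GSK-3 inhibitor IX positive control for full effect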
#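 Test system: human HeLa cell line; Doses: 5 µM primary, 0.02–20 µM confirmation; Incubation: 24 h compound exposure, 37°C; Detection: beta-catenin immunofluorescence imaging with DAPI; Read-out: beta-catenin nuclear/cytoplasmic ratio, % activation.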
# KLF5 inh: kruppel-like factor 5 inhibition | DLD-1 KLF5 promoter-luciferase reporter, luminescence | inhibition, % at 5 µM | hit rate 0.23% among 290,000;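 active means inhibition above a per-plate limit of that plate's mean compound inhibition plus 3 SD, cut at about 60% in these data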;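 further: 0% = DMSO wells and 100% = LY294002 at 200 µM; higher means less KLF5 promoter-driven luciferase light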
# MT stabilize HCS: microtubule stabilizers in HeLa cells | % tubulin-high responders, % at 10 µM | HeLa tubulin immunostaining HCS, 24 h; share of cells brighter than vehicle mean+2SD | AID 2205 | hit rate 0.83% among 200,000;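 active means plate Z-score above 3 for both tubulin-high and condensed-nucleus cell shares, with cell loss under 80%, at 10 µM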;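 further: anti alpha tubulin signal scored within the nucleus-defined area of each cell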
# BaF3 tox: counter-screen for JAK2V617F inhibitors: parental Ba/F3 viability inhibitors; CellTiter-Glo ATP luminescence; inhibition, % at 5.6 µM; hit rate 1.1% among 220,000; AID 1486;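 active means inhibition above a per-campaign cutoff, the mean inhibition of all tested compounds plus 3 SD, cut at about 27% in these data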;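 further: 0% = DMSO wells and 100% = JAK Inhibitor I control wells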
# IEC-6 tox confirm: confirmation of cytotoxic compounds in rat IEC-6 intestinal epithelial cells. IEC-6 rat intestinal epithelial viability, luminescence. hit rate 63% among 1,900. shares compounds with IEC-6 cytotox. inhibition, % at 5 µM;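 further: 0% = vehicle and 100% = reference cytotoxic drug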
# Active calls of the source: *; x = not tested or not shown. Only some compounds are listed: those with a hit (about 2.1% of all), similar ones and a draw of the others. Unless noted, no stated cut-off is given here; in the data, active means inhibition above about 22%; inactive means the rest.
SMILES,IEC-6 cytotox,Ba/F3 V617F tox,b-catenin transl,KLF5 inh,MT stabilize HCS,BaF3 tox,IEC-6 tox confirm
Cc1ccc2nc(SCc3nnc(-c4ccccc4Br)o3)[nH]c2c1,22.4*,-4.1,0.6,-7.3,2.9,3.7,15.1
COc1ccc2[nH]c3c4c(ccc3c2c1)C(=O)C=CC4=O,56.7*,45.8*,2.0,-21.8,x,7.7,9.7
Cc1ccc(CN2CCCCC2C(=O)Nc2ccc(Oc3cccnc3)cc2)o1 (configuration not stated),38.4*,x,x,26.9,x,x,36.7*
COc1cc(/C=N/NC(=O)CC#N)cc(Br)c1O,36.8*,-4.3,-2.5,8.9,1.6,-0.4,-6.0
COCc1cc(=O)[nH]c(Nc2nc3ccc(C)cc3o2)n1,26.3*,0.6,0.9,-57.5,3.8,6.7,35.9*
CCOc1ccc2[nH]cc(-c3csc(N)n3)c2c1,-0.8,x,x,6.3,x,x,x
O=C(N/N=C/C(Br)=C\c1ccccc1)c1n[nH]c2c1CCC2,74.6*,85.0*,x,44.1,15.4*,78.4*,82.3*
C/C(=N\NC(=O)c1nnn(-c2nonc2N)c1CN(C)c1ccccc1)c1ccccc1O,51.2*,x,x,36.6,x,x,49.9*
CSc1ccccc1OCc1cc(C(=O)NCCc2nc(C)cc(C)n2)no1,2.0,x,x,-24.2,x,x,x
CCc1ccc(C(=O)C(C)OC(=O)Cc2n[nH]c(=O)c3ccccc23)cc1 (configuration not stated),24.8*,x,x,16.4,x,x,9.4
CC(C)(C)N1CC(C(=O)Nc2cccc(Cl)c2Cl)CC1=O (configuration not stated),1.8,x,x,-25.5,x,x,x
N#Cc1c(-c2ccccc2)nc(-c2ccccc2)nc1N1CCOCC1,-1.3,1.5,-1.7,-12.8,1.8,3.4,x
COc1ccc(N(CC(=O)Nc2cc(Cl)ccc2C)S(=O)(=O)c2c(C)n[nH]c2C)cc1,37.8*,x,x,22.1,x,x,12.2
OC(CNCC1COc2ccccc2O1)COc1ccc(Cl)cc1 (configuration not stated),9.8,x,x,-17.7,x,x,x
O=C1CC(Nc2cc(=O)[nH]c(=O)[nH]2)C(=O)N1c1ccccc1Cl (configuration not stated),-6.3,0.3,0.4,-26.1,x,0.0,x
Cc1ccc(CNC(=O)Cn2nnc(C(=O)Nc3cccc(C)c3C)c2N)cc1,-0.9,x,x,-1.9,x,x,x
COc1ccc(/C=N\NC(=O)c2ccccc2F)cc1COc1ccc(F)cc1,22.8*,x,x,13.7,x,x,14.0
CC(C)(C)c1ccc(C2CC2C(=O)N/N=C\c2ccc[nH]2)cc1 (configuration not stated),57.6*,100.0*,7.9,-39.0,10.6,74.8*,88.6*
COc1ccc(/C(C)=N/NC(=O)c2nnn(-c3nonc3N)c2CN(C)c2ccccc2)cc1,1.2,x,x,4.8,x,x,x
Cc1cnc(NC(=O)CC(C)c2ccccc2)s1 (configuration not stated),33.1*,x,x,28.2,x,x,23.3*
CC1CCC(C(C)C)C(OCC(O)CNC(C)C)C1 (configuration not stated),-5.7,-4.0,-0.4,-7.8,x,3.0,x
Cc1ccc(/C=N/NC(=O)c2c(C)nc3ccc(Br)cn23)cc1,68.7*,x,x,63.4*,x,x,44.6*
COc1ccccc1NC(=O)c1ccc(NC(=O)Cc2n[nH]c(=O)c3ccccc23)cc1,25.3*,6.3,3.4,-4.9,x,-7.2,17.0
COc1ccc(NC(=O)C(=O)c2cn(CC(=O)N3CCCC3)c3ccccc23)cc1,92.9*,x,x,59.0,x,x,66.2*
O=C(Nc1ccncc1)C1CCCN(S(=O)(=O)c2cccc3cccnc23)C1 (configuration not stated),55.6*,84.8*,88.4*,47.4,21.8*,70.0*,46.4*
SMILES,IEC-6 cytotox,Ba/F3 V617F tox,b-catenin transl,KLF5 inh,MT stabilize HCS,BaF3 tox,IEC-6 tox confirm
CCc1nnc(NC(=O)c2nc(S(=O)(=O)Cc3ccc(C)cc3)ncc2Cl)s1,49.7*,x,x,4.1,x,x,17.6
CCc1c(OC(C)=O)c2ccccc2n(C)c1=O,0.9,-5.2,0.4,14.9,4.0,3.4,x
Cc1ccc(C(=O)NCCC(=O)Nc2ccccc2C)cc1,-1.5,x,x,-30.4,x,x,x
Cc1ccc(C(=O)N2CCC(C)CC2)cc1NC1=NC2CS(=O)(=O)CC2S1 (configuration not stated),3.6,x,x,-36.5,x,x,x
Cc1cc(C(C)(C)C)cc(C)c1CCNC(=O)c1ccc[n+]([O-])c1,1.5,x,x,9.0,x,x,x
CSc1nccc(-c2nn(-c3ccc(C)cc3)ccc2=O)n1,51.2*,75.1*,x,9.8,57.2*,75.6*,38.5*
COc1ccc(OCc2nc3ccccc3n2C(C)C)cc1,1.4,0.3,-1.8,3.1,1.2,8.9,x
COc1cccc(S(=O)(=O)Nc2ccc(C(=O)Nc3ccncc3)cc2)c1,5.0,5.3,-1.8,7.6,4.0,10.6,x
CC(C)c1ccc(NC(=O)C2=NNC(=O)CC2)cc1,-2.2,-0.1,-0.7,-131.2,x,0.1,x
COCCCNC(=S)N/N=C/c1cccc(OC)c1O,60.5*,-3.1,-2.6,40.1,x,0.5,18.3
CCC(Oc1ccc2c(c1)C(=O)CC(C)(C)O2)C(=O)NCCN1CCCCCC1 (configuration not stated),1.0,-0.1,-0.7,-12.8,2.5,2.8,x
N#CC1=C(N)Oc2ccc3ccccc3c2C1c1cccnc1 (configuration not stated),55.0*,53.2*,-1.5,46.6,16.0*,34.1*,48.3*
O=c1c2ccccc2nc(SCCN2CCCCC2)n1CCc1ccccc1,22.4*,7.9,0.3,-11.1,2.4,11.7,9.3
CN1c2cccc3cccc(c23)N(C)C1c1cccs1,23.6*,0.4,0.3,-40.7,1.6,9.3,3.0
COc1ccc(OCCC(=O)NCc2ccccc2)cc1,-0.4,-0.7,0.3,-18.6,2.2,2.8,x
CCOc1cc(/C=C2\CN(CC)C/C(=C\c3ccc(O)c(OCC)c3)C2=O)ccc1O,73.6*,x,x,19.2,x,x,23.5*
Cc1ccc(CNC(=O)Cc2ccc(-n3cccc3)cc2)cc1,3.1,4.3,-2.5,-18.2,10.2,7.6,x
CCOC(=O)Nc1ccc2c(c1)N(C(=O)CCN(CC)CC)c1ccccc1S2=O (configuration not stated),22.6*,x,x,-1.9,x,x,12.6
Cc1ccc(CC(=O)Nc2nccs2)cc1,1.7,x,x,1.5,x,x,x
O=C(N/N=C/c1ccc(O)cc1)c1[nH]c2ccc(Br)cc2c1-c1ccccc1,82.9*,75.3*,39.6,56.3,14.7,71.0*,65.4*
CCOC(=O)c1oc2cccc(OCC(O)CNC(C)C)c2c1C (configuration not stated),-3.4,-0.7,8.7,-33.1,4.2,4.0,x
CN(Cc1cn(C)nc1-c1ccc(Oc2ccccc2)cc1)CC1COCCO1 (configuration not stated),77.1*,98.1*,-0.2,5.4,2.6,102.2*,2.7
Cc1cc(N/N=C/c2ccc(O)cc2O)nc(-n2nc(C)cc2C)n1,79.0*,-3.1,-0.6,35.8,4.7,3.9,46.7*

# Bioassay records deposited in PubChem by several laboratories.
